pIC50: −log10 of the molar value. Peptide text beside a SMILES is read from it.
The compounds below were run against Integrin alpha-IIb/beta-3 (Homo sapiens, UniProt P05106+P08514) (assay: Ability to inhibit binding of biotin-labeled human fibrinogen to immobilized fibrinogen receptor purified from human erythroleukemia (HEL) cells.).
How it was run: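 Purified GP IIb-IIIa (1 μg/mL, pH 7.4 Tris/NaCl/CaCl2 buffer) coated overnight at 4 °C, blocked with 3.5% BSA 2 h at 30 °C. Wells then incubated with 1 nM biotinylated fibrinogen plus graded compound concentrations, 3 h at 30 °C. IC50 from dose–response curves.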

Sequence of Integrin alpha-IIb/beta-3 (P05106 27-788 limits assumed): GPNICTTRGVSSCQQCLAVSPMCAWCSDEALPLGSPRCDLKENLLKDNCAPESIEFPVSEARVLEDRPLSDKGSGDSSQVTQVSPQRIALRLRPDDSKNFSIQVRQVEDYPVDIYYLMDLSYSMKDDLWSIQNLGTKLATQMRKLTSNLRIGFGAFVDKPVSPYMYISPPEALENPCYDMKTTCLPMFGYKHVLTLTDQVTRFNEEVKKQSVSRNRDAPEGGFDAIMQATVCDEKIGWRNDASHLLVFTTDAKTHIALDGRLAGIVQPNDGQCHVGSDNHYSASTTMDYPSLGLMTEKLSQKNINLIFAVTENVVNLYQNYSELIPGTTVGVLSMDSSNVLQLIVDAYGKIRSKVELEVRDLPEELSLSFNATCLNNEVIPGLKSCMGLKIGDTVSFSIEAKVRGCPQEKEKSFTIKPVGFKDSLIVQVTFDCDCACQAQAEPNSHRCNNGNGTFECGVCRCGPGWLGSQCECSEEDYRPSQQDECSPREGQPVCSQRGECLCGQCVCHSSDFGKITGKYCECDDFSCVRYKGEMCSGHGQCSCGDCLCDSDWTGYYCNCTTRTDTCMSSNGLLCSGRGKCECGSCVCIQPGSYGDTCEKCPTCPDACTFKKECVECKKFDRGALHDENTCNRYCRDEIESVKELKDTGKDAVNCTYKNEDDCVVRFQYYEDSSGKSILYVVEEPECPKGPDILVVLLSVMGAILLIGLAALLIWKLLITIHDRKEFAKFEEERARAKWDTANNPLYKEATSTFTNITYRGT
Sequence of Integrin alpha-IIb/beta-3 (P08514 32-887 limits assumed): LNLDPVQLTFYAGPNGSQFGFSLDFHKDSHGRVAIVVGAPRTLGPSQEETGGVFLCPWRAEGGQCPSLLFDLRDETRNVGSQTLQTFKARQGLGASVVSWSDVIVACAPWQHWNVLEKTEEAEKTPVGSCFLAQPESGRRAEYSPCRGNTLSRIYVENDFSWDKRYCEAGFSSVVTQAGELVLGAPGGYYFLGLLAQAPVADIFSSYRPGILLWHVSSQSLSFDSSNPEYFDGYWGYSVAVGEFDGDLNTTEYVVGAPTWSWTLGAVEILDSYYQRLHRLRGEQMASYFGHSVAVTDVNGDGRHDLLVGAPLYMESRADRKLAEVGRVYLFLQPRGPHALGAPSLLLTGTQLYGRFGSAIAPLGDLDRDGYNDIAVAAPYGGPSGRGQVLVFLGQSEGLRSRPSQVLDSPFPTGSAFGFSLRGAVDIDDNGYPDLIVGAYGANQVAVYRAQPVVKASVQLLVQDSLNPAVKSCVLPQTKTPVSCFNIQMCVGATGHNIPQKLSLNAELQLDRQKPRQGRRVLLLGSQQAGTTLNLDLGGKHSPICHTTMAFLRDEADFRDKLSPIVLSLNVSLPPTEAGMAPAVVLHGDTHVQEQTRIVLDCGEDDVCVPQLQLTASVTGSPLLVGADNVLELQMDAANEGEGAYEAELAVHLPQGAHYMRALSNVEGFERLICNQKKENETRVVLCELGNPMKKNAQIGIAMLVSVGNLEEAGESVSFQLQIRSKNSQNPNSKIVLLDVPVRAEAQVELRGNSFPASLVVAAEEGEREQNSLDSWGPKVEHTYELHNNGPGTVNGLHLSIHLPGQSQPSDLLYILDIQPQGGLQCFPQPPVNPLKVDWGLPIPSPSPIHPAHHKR
Sequence of Integrin alpha-IIb/beta-3 (P08514 891-1039 limits assumed): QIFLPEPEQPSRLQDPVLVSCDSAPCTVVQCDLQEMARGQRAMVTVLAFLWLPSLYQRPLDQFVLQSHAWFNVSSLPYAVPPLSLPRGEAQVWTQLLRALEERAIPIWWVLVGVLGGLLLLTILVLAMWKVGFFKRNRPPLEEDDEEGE

Row | pIC50 | Structure (SMILES)
1 | 7.20 | N=C(N)c1ccc(C(=O)NCC(=O)N2CCN(CCC(=O)O)C(=O)[C@@H]2CC(=O)O)cc1
2 | 6.96 | N=C(N)NCCC[C@H](N)C(=O)NCC(=O)N[C@@H](CC(=O)O)C(=O)N[C@@H](Cc1ccccc1)C(=O)O (H-RGDF-OH)
3 | 7.79 | COC(=O)C[C@@H]1C(=O)N(CC(=O)O)CCN1C(=O)CNC(=O)c1ccc(C(=N)N)cc1
4 | 8.71 | N=C(N)c1ccc(C(=O)NCC(=O)N2CCN(CC(=O)O)C(=O)[C@@H]2Cc2ccccc2)cc1
5 | 6.89 | N=C(N)c1cccc(C(=O)NCC(=O)N2CCN(CC(=O)O)C(=O)[C@@H]2CC(=O)O)c1
6 | 6.48 | N=C(N)c1ccc(C(=O)NCC(=O)N2CCN(CC(N)=O)C(=O)[C@@H]2CC(=O)O)cc1
7 | 9.68 | N=C(N)c1ccc(C(=O)NCC(=O)N2CCN(CC(=O)O)C(=O)[C@@H]2CCC(=O)O)cc1
8 | 9.54 | COC(=O)CC[C@H]1C(=O)N(CC(=O)O)CCN1C(=O)CNC(=O)c1ccc(C(=N)N)cc1
9 | 6.68 | CN(C)C(N)=Nc1ccc(C(=O)NCC(=O)N2CCN(CC(=O)O)C(=O)[C@@H]2CC(=O)O)cc1
10 | 7.70 | N=C(N)NCC1CCC(C(=O)NCC(=O)N2CCN(CC(=O)O)C(=O)[C@@H]2CC(=O)O)CC1 (stereo not given in full)
